Measurements published in PMC3992281 (Journal of neurochemistry, 2013).

B1: CHGB: purified human recombinant mature CHGB (657 residues) with carboxy-terminal … tag, expressed in E. coli (protein, UniProt P05060 21-677, looked up)
Secretogranin-1: MPVDNRNHNEGMVTRCIIEVLSNALSKSSAPPITPECRQVLKTSRKDVKDKETTENENTKFEVRLLRDPADASEAHESSSRGEAGAPGEEDIQGPTKADTEKWAEGGGHSRERADEPQWSLYPSDSQVSEEVKTRHSEKSQREDEEEEEGENYQKGERGEDSSEEKHLEEPGETQNAFLNERKQASAIKKEELVARSETHAAGHSQEKTHSREKSSQESGEETGSQENHPQESKGQPRSQEESEEGEEDATSEVDKRRTRPRHHHGRSRPDRSSQGGSLPSEEKGHPQEESEESNVSMASLGEKRDHHSTHYRASEEEPEYGEEIKGYPGVQAPEDLEWERYRGRGSEEYRAPRPQSEESWDEEDKRNYPSLELDKMAHGYGEESEEERGLEPGKGRHHRGRGGEPRAYFMSDTREEKRFLGEGHHRVQENQMDKARRHPQGAWKELDRNYLNYGEEGAPGKWQQQGDLQDTKENREEARFQDKQYSSHHTAEKRKRLGELFNPYYDPLQWKSSHFERRDNMNDNFLEGEEENELTLNEKNFFPEYNYDWWEKKPFSEDVNWGYEKRNLARVPKLDLKRQYDRVAQLDQLLHYRKKSAEFPDFYDSEEPVSTHQEAENEKDRADQTVLTEDEKKELENLAAMDLELQKIAEKFSQRG
modifications: C-terminal tag

How the values were obtained:
Type in all cases: cell-based, rat
[1] = tested on: nicotinic cholinergic-stimulated catecholamine release in PC12 cells; experiment: Nicotine-stimulated norepinephrine secretion from PC12 cells
In short: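 PC12 cells were washed, then stimulated with nicotine (60 µM) in secretion medium in the presence of graded concentrations of the CHGB-derived test peptide. Maximal effect was taken at 10 µM peptide. Human CHGA[352–372] served as the positive control. Norepinephrine release was measured and each experiment was repeated 3 times.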

[2] = tested on: nicotine-triggered uptake of 45Ca2+ in PC12 cells; experiment: Nicotinic cholinergic signal transduction: 45Ca2+ uptake; details: nicotine 60 µM, 45Ca2+ 2 µCi/ml, 5 minutes
In short: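 PC12 cells were plated on poly-L-lysine-coated dishes 2 days ahead and rinsed every 15 min for 1 h at 37°C in secretion buffer (150 mM NaCl, 5 mM KCl, 2 mM CaCl2, 10 mM Hepes, pH 7.4). Cells were exposed to ⁴⁵Ca²⁺ with drugs in Ca²⁺-free buffer for 5 min at room temperature. Uptake was stopped with ice-cold 1 mM LaCl3, followed by lysis and scintillation counting (cpm/well). Results are mean ± SEM.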

[3] = tested on: membrane depolarization-stimulated catecholamine release in PC12 cells; experiment: KCl; details: KCl 55 mM, CHGB full-length or plasmin-digested, repeated 3 times
In short: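 Rat PC12 cells (passage 10–25) grown in high-glucose DMEM with 10% horse serum and 5% FBS at 37°C in 6% CO2. After washing, cells were stimulated with KCl (55 mM) in secretion medium, with recombinant human CHGB (3.0 µM), either full-length or pre-digested with plasmin (10 µM CHGB, 2 µM plasmin, Tris-Cl pH 8.0, 150 mM NaCl, 1 hr). Three experiments.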

| Molecule | efficacy (maximal effect), inhibition of nicotinic cholinergic secretion ([1]; nicotine 60 µM, at 10 µM peptide) | IC50 ([1]; read-out: potency (IC50) to inhibit nicotinic cholinergic-stimulated catecholamine secretion, nicotine 60 µM, repeated 3 times) | inhibition of nicotine-stimulated uptake of 45Ca2+ [2] | reduction of membrane depolarization-stimulated catecholamine release [3] |
| --- | --- | --- | --- | --- |
| catestatin | ~ 100% | 450 nM | ~ 82% | – |
| B1 | – | – | – | ~ 23% |
